Assay results published in ChEMBL document CHEMBL3352558, “β-Keto and β-hydroxyphosphonate analogs of biotin-5'-AMP are inhibitors of holocarboxylase synthetase” (Bioorg Med Chem Lett, 2014).
Active and inactive are the calls of the source. The calls are words filed in the database; no cut-off is given here.

How the values were obtained:
[1] = molecular target: T1, Biotin--protein ligase (Homo sapiens) (UniProt P50747); assay: Inhibition of human recombinant HLCS using P67 as substrate at 500 uM after 2 hrs relative to vehicle-treated control
T1 sequence (whole entry): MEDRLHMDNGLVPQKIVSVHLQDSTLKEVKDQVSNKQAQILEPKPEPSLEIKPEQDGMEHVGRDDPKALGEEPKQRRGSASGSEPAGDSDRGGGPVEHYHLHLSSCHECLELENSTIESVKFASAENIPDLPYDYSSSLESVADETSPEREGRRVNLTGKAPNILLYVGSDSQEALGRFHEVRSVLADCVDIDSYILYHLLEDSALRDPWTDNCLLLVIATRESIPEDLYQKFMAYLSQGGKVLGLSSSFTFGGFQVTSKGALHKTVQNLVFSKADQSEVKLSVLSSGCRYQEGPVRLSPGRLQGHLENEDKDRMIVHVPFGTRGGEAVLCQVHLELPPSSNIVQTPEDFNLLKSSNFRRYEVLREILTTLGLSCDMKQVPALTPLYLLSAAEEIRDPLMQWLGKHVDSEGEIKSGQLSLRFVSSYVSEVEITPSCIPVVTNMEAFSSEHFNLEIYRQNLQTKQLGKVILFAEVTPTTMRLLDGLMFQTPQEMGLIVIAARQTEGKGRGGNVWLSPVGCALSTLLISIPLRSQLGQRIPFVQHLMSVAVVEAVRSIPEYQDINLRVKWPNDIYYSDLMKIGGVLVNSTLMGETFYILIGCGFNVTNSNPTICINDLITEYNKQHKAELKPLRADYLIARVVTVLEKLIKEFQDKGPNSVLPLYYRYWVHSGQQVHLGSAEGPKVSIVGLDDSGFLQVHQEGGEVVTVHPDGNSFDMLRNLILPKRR

[2] = Binding affinity to Staphylococcus aureus biotin protein ligase
[3] = Selectivity for Staphylococcus aureus biotin protein ligase over human HLCS
[4] = molecular target: T1, Biotin--protein ligase (Homo sapiens); assay: Competitive inhibition of human recombinant HLCS using P67 as substrate by Western blotting analysis in presence of biotin
Summary of the method: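 Recombinant HLCS (30 nM) with 2 µM p67 and the activity-assay cofactors; inhibitor fixed at 250 µM or absent, biotin varied 0-360 µM. Reactions stopped with Tricine loading dye and 95°C for 10 min. Biotinylated p67 detected by Western blot with anti-biotin and infrared imaging.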

[5] = molecular target: T1, Biotin--protein ligase (Homo sapiens); assay: (§1) Inhibition of human recombinant HLCS using P67 as substrate after 2 hrs relative to vehicle-treated control
[6] = molecular target: T2, Biotin--protein ligase (Homo sapiens, UniProt P50747); assay: as §1
T2 sequence (P50747 whole entry): T1 sequence (whole entry)

| Compound | inhibition [1] [%] | Ki [2] [nM] | Selectivity ratio [3] | inhibition [4] | inhibition [5] | IC50 [6] [µM] | Ki [6] [µM] |
| --- | --- | --- | --- | --- | --- | --- | --- |
| Nc1ncnc2c1ncn2[C@@H]1O[C@H](COP(=O)(O)OCCCCC[C@@H]2SC[C@@H]3NC(=O)N[C@@H]32)[C@@H](O)[C@H]1O | 98 | 30 | – | – | – | – | – |
| Nc1ncnc2c1ncn2[C@@H]1O[C@H](Cn2cc(CCCC[C@@H]3SC[C@@H]4NC(=O)N[C@@H]43)nn2)[C@@H](O)[C@H]1O | – | – | > 1100 | – | – | – | – |
| COP(=O)(O)CC(=O)CCCC[C@@H]1SC[C@@H]2NC(=O)N[C@@H]21 | – | – | – | inactive | – | – | – |
| Nc1ncnc2c1ncn2[C@@H]1O[C@H](COP(=O)(O)CC(=O)CCCC[C@@H]2SC[C@@H]3NC(=O)N[C@@H]32)[C@@H](O)[C@H]1O | 81.3 | – | – | Active | Dose-dependent effect | 39.7 | 2 |
| Nc1ncnc2c1ncn2[C@@H]1O[C@H](COP(=O)(O)CC(O)CCCC[C@@H]2SC[C@@H]3NC(=O)N[C@@H]32)[C@@H](O)[C@H]1O (stereo partly drawn) | 67.7 | – | – | Active | – | 204 | 10.4 |
